KCC2 mod: modulators of human KCC2 chloride dependent transport | actives 2.2% (n = 190,000) | AID 1456 | KCC2 cells, thallium flux FluoZin-2 fluorescence | Q9H2X9 | B-score of Tl+ flux slope (higher = more flux/activation; lower = inhibition) at 10 µM;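 active = thallium flux slope and its plate-corrected score both differing from the plate sample mean at a set confidence after two filtering rounds, in either direction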;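 note: slope of fluorescence scaled to starting intensity during 10 to 20 s after thallium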
KCNK3 inh: human KCNK3 channel inhibition, primary screen; B-score at 10 µM; O14649; actives 0.84% (n = 340,000); CHO-KCNK3 thallium flux, FluxOR fluorescence; stronger effect = lower value;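 active = B-score under library mean minus 4 SD, starting fluorescence ratio at most library mean plus 5 SD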;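 note: more negative B-score means stronger inhibition of thallium flux through KCNK3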
Target sequence (O14649 whole entry, looked up): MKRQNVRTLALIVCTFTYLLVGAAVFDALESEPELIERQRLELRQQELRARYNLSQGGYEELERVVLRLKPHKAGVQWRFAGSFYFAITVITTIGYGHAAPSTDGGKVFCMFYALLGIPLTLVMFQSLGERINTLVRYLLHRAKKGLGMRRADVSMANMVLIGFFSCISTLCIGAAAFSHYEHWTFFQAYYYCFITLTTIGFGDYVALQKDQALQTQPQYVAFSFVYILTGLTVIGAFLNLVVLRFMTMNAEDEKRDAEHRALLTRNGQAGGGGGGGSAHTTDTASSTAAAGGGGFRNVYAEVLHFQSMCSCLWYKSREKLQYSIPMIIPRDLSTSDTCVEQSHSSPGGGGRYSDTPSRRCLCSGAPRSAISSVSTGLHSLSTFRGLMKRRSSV
KCNK9 inh: blocks the human KCNK9 two-pore domain potassium channel; Q9NPC2; HEK293 KCNK9, FluxOR thallium flux fluorescence; stronger effect = lower value; B-score at 10 µM; actives 1.2% (n = 310,000); AID 488922;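 active = ratio B-score over 3 SD below the library mean, with starting fluorescence within 5 SD of its mean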;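 note: negative B-score means less thallium flux so channel inhibition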
KCNQ1 inh: human KCNQ1 channel inhibition. AID 2642. actives 1.3% (n = 310,000). B-score at 10 µM. P51787. CHO-K1 KCNQ1, FluxOR thallium flux fluorescence; stronger effect = higher value;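 active = compounds whose thallium flux B-score, printed positive for inhibition, exceeds three library SD while starting fluorescence stays within three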;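 note: channel opened by potassium depolarization with thallium stimulus after 20 min compound exposure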
KCNQ1 pot: potentiates or activates the human KCNQ1 potassium channel; B-score at 10 µM; CHO-K1 KCNQ1, thallium flux FluxOR fluorescence; stronger effect = higher value; P51787; actives 0.35% (n = 310,000);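 active = fluorescence ratio B-score, a plate-corrected score, at least three library SD, with initial intensity B-score within 5 SD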
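Assay system: CHO-K1 cells stably expressing KCNQ1; Medium: assay buffer with matched DMSO; Also added: K+/Tl+ depolarizing stimulus; Dosing: single dose; Timing: dye 90 min, compound 20 min, room temperature; Measured by: kinetic FluxOR thallium fluorescence, 10-s 1-Hz baseline, 110-s post-stimulus read; Read-out: peak-minus-minimum fluorescence over initial fluorescence, negative-control normalized, B-scored.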
hERG protect: hERG (human) protection from proarrhythmic block; CHO-hERG, FluxOR thallium flux, dofetilide IC70 present; activation (rescue from dofetilide block), less the hit threshold, % at 10 µM; actives 0.51% (n = 310,000); AID 1511;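 active = activation above the mean of controls blocked by dofetilide plus 5 SD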;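 note: thallium influx through hERG after potassium depolarization seen as dye fluorescence rise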
A number is an active result; 0 = inactive; - = no result shown. Shown are actives, neighbours in structure and some others; about 4.1% of the full set was active somewhere.

SMILES	KCC2 mod	KCNK3 inh	KCNK9 inh	KCNQ1 inh	KCNQ1 pot	hERG protect
CCOP(=O)(Nc1cccc2oc(=O)c3ccccc3c12)OCC	-	0	-	-	-	-
CCN(CC(=O)Nc1cc(Cl)ccc1C)c1ncnc2sc(C)c(C)c12	0	0	-6.6	0	0	0
CCCCCc1cc(=O)oc2c(C(CCN3CCCCC3)c3ccc(OC)cc3)c(OC)cc(OC)c12 (stereo not given)	0	0	0	7	0	0
CCCCn1nnc(NC(=S)NC(=O)c2ccc(-c3cccc(Cl)c3Cl)o2)n1	34	0	0	0	0	7.4
COc1ccc(C(=O)NC(=S)N2CCC(C)CC2)cc1Br	-	0	0	0	27	15
CC(C)CCN(C(=O)C1CSC2(C)CCC(=O)N12)c1c(N)n(Cc2ccccc2)c(=O)[nH]c1=O (stereo not given)	-	0	0	0	0	0
CC(=O)NC1=NN(C(C)=O)C(C)(c2ccccc2)S1 (stereo not given)	-	0	0	0	0	0
Oc1c(N=NC(=S)Nc2ccccc2F)c2ccccc2n1Cc1ccccc1Cl	0	0	0	0	10	21.2
CN(C)CCNC(=O)C1CCN(S(=O)(=O)c2ccc3ccccc3c2)CC1	-	0	0	0	0	0
O=C(O)C1CCCN1S(=O)(=O)c1ccc(F)cc1 (stereo not given)	-	0	0	0	0	0
CCC1CCCCN1CCCn1c(=S)[nH]c2ccccc2c1=O (stereo not given)	9.23	0	0	0	0	0
CCOC(=O)[C@@H](C)N(C(=O)OC(C)(C)C)S(=O)(=O)N(Cc1ccccc1)[C@H](C(=O)OC)C(C)C	-	0	-	-	-	-
Cc1sc2ncnc(SCC(=O)NC(C)(C)C)c2c1C	0	0	0	0	0	0
Cc1c(-c2nc(-c3ccncc3)no2)cccc1[N+](=O)[O-]	0	0	0	0	11	0
Oc1ccc2ccccc2c1CN1CCOCC1	0	0	0	0	0	0
CCCCCc1c2c(cc(O)c1C(=O)O)OC(=O)c1c(cc(OC)cc1C(=O)CCCC)O2	0	0	0	8	0	0
O=C(NC(=S)NCc1ccccc1)c1ccc(Br)o1	-	0	0	0	59	39
O=C(Nc1ccccc1O)C(c1ccccc1)c1ccccc1	-	0	0	6	0	0
CCN(CC)C(=S)SCC(=O)Nc1nc(=O)c2ccccc2s1	15.6	0	0	0	0	0
O=S(=O)(Nc1cc(Sc2cccc3cccnc23)c(O)c2ccccc12)c1ccc(F)cc1	48	-	0	0	0	0
Cc1ccc(NC(=S)c2nc3ccccc3[nH]2)c(C)c1	64.6	0	0	0	0	0
COc1cc([N+](=O)[O-])cc(/C=C2/SC(=S)N(Cc3ccccc3)C2=O)c1O	-	0	0	9	0	0
CCOC(=O)CNC(=O)Cn1cnc2c(nnn2-c2ccccc2)c1=O	-	0	0	0	0	0
COCCOC(=O)c1c(C)oc2ccc(OCC=C(C)C)cc12	-	-9.07	0	0	0	0
CCOCCCn1c(=S)[nH]c2cc(C(=O)NCCCN(CC)CC)ccc2c1=O	0	0	0	0	0	0
SMILES	KCC2 mod	KCNK3 inh	KCNK9 inh	KCNQ1 inh	KCNQ1 pot	hERG protect
Oc1ccccc1CN1CCCN(Cc2ccccc2O)C1	0	0	0	0	0	5.0
CCC(C(=O)Nc1ccncc1)c1ccccc1 (stereo not given)	0	0	0	0	0	0
COc1ccc(C(=O)c2cnc3cc4c(cc3c2C)OCO4)cc1	-	0	-6.9	0	0	0
Cc1ccc(S(=O)(=O)N2CCN(C(=O)COC(=O)CCOc3ccccc3C)CC2)c(C)c1	-	0	-	-	-	-
CCN(CC(=O)NCc1ccc(Cl)cc1)C(=O)CCc1ccccc1O	-	0	0	0	0	0
O=C(CSc1nnc(Nc2ccccc2F)s1)NC1CC1	-	0	-	-	-	-
Cc1oc(C)c2c(=O)ccc3c(c12)OC(N)=C(C#N)C3c1ccccc1Cl (stereo not given)	0	0	0	6	0	0
CCCCCCCSc1nnc(-c2ccccc2N)c(=O)[nH]1	0	0	0	0	0	0
CCSc1nnc(-c2ccc(C)cc2)c2ccccc12	0	0	-7	0	0	0
O=C(N/N=C/c1cccs1)c1cc(-c2ccc(Cl)s2)[nH]n1	-	0	0	0	0	0
CCCc1cc(C(=O)Nc2cccc3ccccc23)n(C)n1	-	0	0	0	0	0
O=C(CSc1nc2ccc(Nc3nc(N4CCOCC4)nc(N4CCOCC4)n3)cc2s1)Nc1ccccc1F	-	0	0	0	0	0
CCCCn1c(N)c(C(=S)NC(=O)CC(C)(C)C)c(=O)n(C)c1=O	28	0	0	0	18	25
O=C(NCCc1ccccc1)C(=O)NCC1CCNCC1	0	-	0	0	0	4.6
O=C(Sc1cccc2cccnc12)c1ccc(F)cc1	64	-	-	-	-	-
O=C(CCN1CCc2ccccc2CC1)c1ccc2c(c1)OCCO2	0	0	0	0	10	0
CC(C)[C@H]1COCCS(=O)(=O)N1Cc1ccccc1-c1cccc(Cl)c1	-	0	-	-	-	-
Cc1c(C=O)c2cc(OCc3ccccc3)ccc2n1C	-	0	0	0	0	0
Cc1cc(C(=O)CCl)c(C)n1-c1cccc([N+](=O)[O-])c1	0	0	0	0	11	0
CCN(CC(=O)Nc1ccc(NC(C)=O)cc1)C(=O)C1COc2ccccc2O1 (stereo not given)	-	0	0	0	0	0
Cc1ccccc1CSc1nc2ccccc2c(=O)n1C	-	0	-	-	-	-
NC(=S)c1ncc(C(F)(F)F)cc1Cl	0	0	0	0	0	0
COc1cc2c(cc1OC)CN(C(=O)CN1C(=O)c3ccc([N+](=O)[O-])cc3C1=O)CC2	-	0	0	0	0	0
CCCNC(=O)NC(=O)CSc1ccc(C)cc1C	0	0	0	0	0	0
COc1ccc(S(=O)(=O)Nc2ccccc2C(=O)N2CCCCC2)cc1C	-	0	0	0	0	0
SMILES	KCC2 mod	KCNK3 inh	KCNK9 inh	KCNQ1 inh	KCNQ1 pot	hERG protect
CCOCCCN1C(=O)C(=O)N(CC(=O)N2c3ccccc3NC(=O)CC2C)C1=O (stereo not given)	-	0	-	-	-	-
Cc1cccc(NC2=NC(=S)N(c3ccc(C(=O)O)cc3)C23CCCCC3)c1	0	0	0	0	0	0
O=C(Nc1ccccc1C(=O)NC1CC1)c1ccccc1F	-	0	-	-	-	-
Cc1ccc(S(=O)(=O)NC(=NCc2ccccc2)c2ccc(F)cc2)cc1	-	0	0	0	0	0
COc1cc2c(cc1NC(=O)CSc1nnc(COc3ccc(Cl)cc3)n1C)oc1ccccc12	0	0	0	0	11	0
CC(=O)c1ccc2c(c1)c(C#N)c1ccccc1[n+]2[O-]	-	0	0	11	0	0
CC(C)n1c(=S)[nH]c2ccccc2c1=O	37.5	0	0	0	0	0
O=C(NC(=S)NCc1ccccc1)c1ccccc1F	15.4	0	0	0	0	0
